Reference: ChEMBL document CHEMBL4813946, “Discovery of novel 4-azaaryl-N-phenylpyrimidin-2-amine derivatives as potent and selective FLT3 inhibitors for acute myeloid leukaemia with FLT3 mutations” (Eur J Med Chem, 2021)

Columns and labels:
[1] = target: Cyclin-dependent kinase 1/cyclin B1 (Homo sapiens, UniProt P06493); test: Inhibition of CDK1/cyclin B (unknown origin) using histone 1 protein substrate incubated for 120 mins measured after 40 mins incubation under dark by ADP-glo based luminescence assay; type: protein-complex assay
Method in brief: (§1)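 In-house ADP-Glo assay with 2 mM DMSO stocks. Kinases were CDK1/cyclin B at 1 nM, CDK2/cyclin E1 at 10 nM and CDK7/cyclin H/MAT1 at 40 nM. Substrate was histone 1 for CDK1 and CDK2, and a RNA pol II CTD peptide for CDK7. Compound at 8–10 concentrations, 1:3 serial, final DMSO 0.5%. Reactions ran 60–120 min at room temperature, then ADP-Glo reagent 40 min in the dark, then detection reagent 40 min, read by luminescence. Ki was derived from IC50 by Cheng-Prusoff.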

[2] = target: Cyclin-dependent kinase 2/cyclin E1 (Homo sapiens, UniProt P24941); test: Inhibition of CDK2/cyclin E (unknown origin) using histone 1 protein substrate incubated for 120 mins measured after 40 mins incubation under dark by ADP-glo based luminescence assay; type: protein-complex assay; method in brief: as §1
[3] = target: T1, Receptor-type tyrosine-protein kinase FLT3 (Homo sapiens, UniProt P36888); test: Inhibition of wild type FLT3 (unknown origin) using Glu/Tyr peptide substrate incubated for 120 mins measured after 40 mins incubation under dark by ADP-glo based luminescence assay
T1 sequence (P36888 whole entry): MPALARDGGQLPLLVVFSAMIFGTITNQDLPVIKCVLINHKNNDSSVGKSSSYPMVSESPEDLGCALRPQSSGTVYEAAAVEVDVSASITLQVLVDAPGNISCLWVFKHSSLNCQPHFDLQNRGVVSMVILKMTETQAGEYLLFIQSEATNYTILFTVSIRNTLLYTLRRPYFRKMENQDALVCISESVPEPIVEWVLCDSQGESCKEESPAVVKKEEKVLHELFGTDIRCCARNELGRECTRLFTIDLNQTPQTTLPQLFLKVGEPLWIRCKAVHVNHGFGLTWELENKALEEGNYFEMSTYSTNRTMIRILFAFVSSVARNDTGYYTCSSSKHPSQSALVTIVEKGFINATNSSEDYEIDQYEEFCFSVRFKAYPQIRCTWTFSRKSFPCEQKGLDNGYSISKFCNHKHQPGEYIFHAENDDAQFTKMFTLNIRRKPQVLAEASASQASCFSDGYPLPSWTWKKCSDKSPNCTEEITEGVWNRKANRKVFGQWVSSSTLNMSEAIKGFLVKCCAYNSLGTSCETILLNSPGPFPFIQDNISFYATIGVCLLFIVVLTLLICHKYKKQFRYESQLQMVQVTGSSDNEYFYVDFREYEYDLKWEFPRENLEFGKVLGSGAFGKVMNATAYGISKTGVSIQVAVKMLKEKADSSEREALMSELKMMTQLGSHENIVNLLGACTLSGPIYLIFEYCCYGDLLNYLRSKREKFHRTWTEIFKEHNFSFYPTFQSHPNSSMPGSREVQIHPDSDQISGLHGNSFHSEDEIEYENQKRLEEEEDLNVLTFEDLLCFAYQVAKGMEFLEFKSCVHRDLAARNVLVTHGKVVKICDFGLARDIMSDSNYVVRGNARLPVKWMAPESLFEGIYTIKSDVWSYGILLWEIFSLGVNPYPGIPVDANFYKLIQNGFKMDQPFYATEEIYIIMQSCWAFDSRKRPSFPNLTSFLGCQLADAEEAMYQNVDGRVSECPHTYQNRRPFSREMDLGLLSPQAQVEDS
Method in brief: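 In-house ADP-Glo assay with poly(Glu,Tyr) 4:1 substrate in 40 mM Tris pH 7.5, 20 mM MgCl2, 50 µM DTT, 0.1 mg/mL BSA. Kinase at 20 nM. ADP-Glo reagent 40 min in the dark, detection reagent 30–40 min, then luminescence. Ki was derived from IC50 by Cheng-Prusoff.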

[4] = target: Receptor-type tyrosine-protein kinase FLT3 (Homo sapiens, UniProt P36888, ITD); test: Inhibition of FLT3 ITD mutant (unknown origin) using Glu/Tyr peptide substrate incubated for 80 mins measured after 40 mins incubation under dark by ADP-glo based luminescence assay
[5] = target: CDK7/Cyclin H/MNAT1 (Homo sapiens, UniProt P50613); test: Inhibition of CDK7/cyclin H/MAT1 (unknown origin) using HYSPTSPSYSPTSPSYSPTSPSKKKK-O substrate incubated for 120 mins measured after 40 mins incubation under dark by ADP-glo based luminescence assay; type: protein-complex assay; method in brief: as §1
[6] = system: MV4-11; test: Antiproliferative activity against human MV4-11 cells incubated for 72 hrs by resazurin assay; type: functional
Method in brief: (§2)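 Cells seeded and pre-incubated 24 h at 37 °C, 5% CO2, then given a five-fold dilution series of compound (from 10 mM DMSO stock) in medium, in triplicate. Resazurin added after 72 h exposure, 4 h in dark at 37 °C. Fluorescence read at 570/585 nm, normalised to DMSO vehicle. GI50 by non-linear regression; mean ± SD of at least two replicates.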

[7] = target: Receptor-type tyrosine-protein kinase FLT3 (Homo sapiens, UniProt P36888, D835Y); test: Inhibition of FLT3 D835Y mutant (unknown origin) incubated for 120 mins by ADP-glo based luminescence assay
[8] = Inhibition of FLT3 ITD-W51 mutant (unknown origin) incubated for 120 mins by ADP-glo based luminescence assay; parameters: species or system Homo sapiens
[9] = system: K562; test: Antiproliferative activity against human K562 cells harboring FLT3 knockout gene assessed as reduction in cell viability after 72 hrs by resazurin assay; type: functional; method in brief: as §2
[10] = system: U-937; test: Antiproliferative activity against human U-937 cells harboring wild type/low FLT3 assessed as reduction in cell viability after 72 hrs by resazurin assay; type: functional; method in brief: as §2
[11] = Inhibition of FLT3 ITD-NPOS mutant (unknown origin) incubated for 120 mins by ADP-glo based luminescence assay; parameters: species or system Homo sapiens
[12] = system: MV4-11; test: Antiproliferative activity against human MV4-11 cells harboring FLT3-ITD mutant assessed as reduction in cell viability after 72 hrs by resazurin assay; type: functional; method in brief: as §2
[13] = target: Receptor-type tyrosine-protein kinase FLT3 (Homo sapiens, UniProt P36888, R595-E596INSEY); test: Inhibition of FLT3 R595_E596insEY mutant (unknown origin) incubated for 120 mins by ADP-glo based luminescence assay
[14] = target: Receptor-type tyrosine-protein kinase FLT3 (Homo sapiens, UniProt P36888, F594-R595INSR); test: Inhibition of FLT3 F594_R595insR mutant (unknown origin) incubated for 120 mins by ADP-glo based luminescence assay
[15] = system: Jurkat; test: Antiproliferative activity against human Jurkat cells harboring FLT3 knockout gene assessed as reduction in cell viability after 72 hrs by resazurin assay; type: functional; method in brief: as §2
[16] = system: NB-4; test: Antiproliferative activity against human NB-4 cells harboring wild type FLT3 assessed as reduction in cell viability after 72 hrs by resazurin assay; type: functional; method in brief: as §2
[17] = system: THP-1; test: Antiproliferative activity against human THP-1 cells harboring wild type FLT3 assessed as reduction in cell viability after 72 hrs by resazurin assay; type: functional; method in brief: as §2
[18] = Antiproliferative activity against human MOLM-13 cells harboring FLT3-ITD mutant assessed as reduction in cell viability after 72 hrs by resazurin assay; type: functional; conditions: MOLM-13, 72 h; method in brief: as §2
[19] = Inhibition of FLT3 Y591-V592insVDFREYEYD mutant (unknown origin) incubated for 120 mins by ADP-glo based luminescence assay; parameters: species or system Homo sapiens

CDK7/Cyclin H/MNAT1, sequence (P51946 whole entry): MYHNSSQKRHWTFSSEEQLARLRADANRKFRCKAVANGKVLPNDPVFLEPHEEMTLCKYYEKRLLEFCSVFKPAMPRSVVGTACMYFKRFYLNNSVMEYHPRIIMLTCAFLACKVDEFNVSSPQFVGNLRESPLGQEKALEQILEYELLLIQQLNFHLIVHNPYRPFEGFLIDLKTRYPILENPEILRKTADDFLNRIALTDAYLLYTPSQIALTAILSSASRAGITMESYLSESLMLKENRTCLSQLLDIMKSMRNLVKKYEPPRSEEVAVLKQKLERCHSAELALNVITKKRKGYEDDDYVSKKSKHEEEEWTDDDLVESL
CDK7/Cyclin H/MNAT1, sequence (P50613 whole entry): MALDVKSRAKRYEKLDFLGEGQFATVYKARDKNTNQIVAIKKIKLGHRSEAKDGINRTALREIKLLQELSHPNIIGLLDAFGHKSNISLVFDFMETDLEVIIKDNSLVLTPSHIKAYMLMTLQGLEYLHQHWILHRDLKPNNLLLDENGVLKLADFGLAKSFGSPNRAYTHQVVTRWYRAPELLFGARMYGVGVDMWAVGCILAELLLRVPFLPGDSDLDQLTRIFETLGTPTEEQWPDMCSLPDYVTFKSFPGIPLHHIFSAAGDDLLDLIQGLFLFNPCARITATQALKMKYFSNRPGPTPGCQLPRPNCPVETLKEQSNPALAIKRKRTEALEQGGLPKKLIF
CDK7/Cyclin H/MNAT1, sequence (P51948 whole entry, further chain): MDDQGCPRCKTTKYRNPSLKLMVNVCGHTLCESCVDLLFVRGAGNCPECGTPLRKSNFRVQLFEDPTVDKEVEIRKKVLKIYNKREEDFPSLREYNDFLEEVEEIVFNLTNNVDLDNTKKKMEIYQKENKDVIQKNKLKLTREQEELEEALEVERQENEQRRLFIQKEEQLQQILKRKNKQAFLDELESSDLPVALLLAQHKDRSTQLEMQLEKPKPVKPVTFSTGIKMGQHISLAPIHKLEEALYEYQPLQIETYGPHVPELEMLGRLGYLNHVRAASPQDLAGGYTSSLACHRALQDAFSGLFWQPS
Cyclin-dependent kinase 1/cyclin B1, sequence (P06493 whole entry): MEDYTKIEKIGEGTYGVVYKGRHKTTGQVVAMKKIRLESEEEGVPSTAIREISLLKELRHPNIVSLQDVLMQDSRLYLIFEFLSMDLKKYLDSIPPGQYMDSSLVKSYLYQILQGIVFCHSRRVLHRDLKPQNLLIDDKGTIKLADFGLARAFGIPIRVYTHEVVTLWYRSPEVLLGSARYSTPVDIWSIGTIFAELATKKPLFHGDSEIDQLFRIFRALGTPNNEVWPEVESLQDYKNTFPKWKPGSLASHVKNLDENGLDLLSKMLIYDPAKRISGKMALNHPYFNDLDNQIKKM
Cyclin-dependent kinase 1/cyclin B1, sequence (P14635 whole entry, further chain): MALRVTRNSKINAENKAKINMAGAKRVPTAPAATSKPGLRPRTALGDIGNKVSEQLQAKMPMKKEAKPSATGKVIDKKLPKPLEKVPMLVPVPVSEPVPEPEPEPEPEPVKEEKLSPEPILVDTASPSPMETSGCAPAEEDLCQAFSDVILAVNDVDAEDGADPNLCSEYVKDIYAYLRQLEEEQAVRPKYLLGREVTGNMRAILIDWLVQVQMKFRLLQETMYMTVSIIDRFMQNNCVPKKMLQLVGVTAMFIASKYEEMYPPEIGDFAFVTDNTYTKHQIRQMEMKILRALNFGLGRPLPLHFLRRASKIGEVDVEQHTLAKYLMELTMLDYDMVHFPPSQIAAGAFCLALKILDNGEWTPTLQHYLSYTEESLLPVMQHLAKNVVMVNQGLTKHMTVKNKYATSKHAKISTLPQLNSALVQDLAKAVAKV

Compound	Ki [1] [nM]	Ki [2] [nM]	Ki [3] [nM]	Ki [4] [nM]	Ki [5] [µM]	GI50 [6] [nM]	also measured
CC(=O)N1CCCN(c2cccc(Nc3nccc(-c4cnc5n(C)cccc4-5)n3)c2)CC1	1760	> 5000	1	0.7	> 5	24	–
CC(=O)N1CCN(c2ccc(Nc3nccc(-c4cn(S(=O)(=O)c5ccc(C)cc5)c5ccccc45)n3)cc2)CC1	> 5000	> 5000	> 5000	128	> 5	1560	–
CC(=O)N1CCN(c2ccc(Nc3nccc(-c4c[nH]c5cccnc45)n3)cc2)CC1	> 5000	> 5000	32	4	> 5	420	–
CN1CCN(c2cccc(Nc3nccc(-c4cn(C)c5ncccc45)n3)c2)CC1	> 5000	970	40	13	> 5	24	–
CC(=O)N1CCCN(c2cccc(Nc3nccc(-c4n[nH]c5ccccc45)n3)c2)CC1	727	> 5000	1	0.6	> 5	18	–
CC(=O)N1CCCN(c2cccc(Nc3nccc(-c4c[nH]c5cccnc45)n3)c2)CC1	> 5000	> 5000	150	107	> 5	688	–
CC(=O)N1CCN(c2ccc(Nc3ncc(C#N)c(-c4c[nH]c5ccccc45)n3)cc2)CC1	4050	> 5000	4	0.4	0.426	4	–
CN1CCN(c2cccc(Nc3nccc(-c4c[nH]c5cccnc45)n3)c2)CC1	> 5000	> 5000	217	20	> 5	405	–
CC(=O)N1CCN(c2ccc(Nc3ncc(C#N)c(-c4n[nH]c5ccccc45)n3)cc2)CC1	1650	> 5000	21	0.2	> 5	17	Ki [7]: < 0.3 nM; Ki [8]: < 0.3 nM; GI50 [9]: 185 nM; GI50 [10]: > 10 µM; Ki [11]: < 0.3 nM; GI50 [12]: 17 nM; Ki [13]: < 0.3 nM; Ki [14]: < 0.3 nM; GI50 [15]: > 10 µM; GI50 [16]: 126 nM; GI50 [17]: 3.04 µM; GI50 [18]: 0.4 nM; Ki [19]: < 0.3 nM
CC(=O)N1CCCN(c2cccc(Nc3nccc(-c4c[nH]c5ncccc45)n3)c2)CC1	51	31	0.4	0.1	0.029	20	–
CCc1nc(C(N)=O)c(Nc2ccc(N3CCC(N4CCN(C)CC4)CC3)c(OC)c2)nc1NC1CCOCC1 [GILTERITINIB]	> 5000	1480	–	–	> 5	2	–
CC(=O)N1CCN(c2ccc(Nc3nccc(-c4nn(C)c5ccccc45)n3)cc2)CC1	> 5000	> 5000	883	274	> 5	181	–

More lines, main results first:

Ki [1] [nM]	Ki [2] [nM]	Ki [3] [nM]	Ki [4] [nM]	Ki [5] [µM]	GI50 [6] [nM]	Compound	also measured
531	84	4	2	0.142	5	CN1CCN(c2cccc(Nc3nccc(-c4c[nH]c5ncccc45)n3)c2)CC1	–
91	49	0.8	0.1	> 5	< 1	CC(=O)N1CCN(c2ccc(Nc3nccc(-c4c[nH]c5ncccc45)n3)cc2)CC1	–
1580	1120	37	7	1.62	30	CC(=O)N1CCN(c2ccc(Nc3ncc(C#N)c(-c4cn(C)c5ccccc45)n3)cc2)CC1	–
> 5000	> 5000	> 5000	207	> 5	346	CC(=O)N1CCN(c2ccc(Nc3nccc(-c4n[nH]c5ccccc45)n3)cc2)CC1	–
> 5000	> 5000	22	11	> 5	33	CC(=O)N1CCN(c2ccc(Nc3nccc(-c4c[nH]c5ccccc45)n3)cc2)CC1	–
> 5000	2170	119	2	0.536	390	CC(=O)N1CCN(c2ccc(Nc3ncc(C#N)c(-c4c(C)[nH]c5ccccc45)n3)cc2)CC1	–
> 5000	> 5000	149	133	> 5	252	CC(=O)N1CCN(c2ccc(Nc3nccc(-c4cn(C)c5ccccc45)n3)cc2)CC1	–
